Compound activity from PubChem BioAssay.
Sampled rows, rich in hits. Any-hit rate of the full collection: about 1.6%.
TRAIL sens C8: caspase-8 TRAIL sensitization | NB7+C8 cells + TRAIL, ATPlite viability luminescence | inhibition (viability loss, TRAIL sensitization), % at 10 µM | 360,000 tested, 1% active;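 active = compounds causing at least 50% loss of cell viability in the single-dose screen, relative to plate controls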
PPC-1+TRAIL kill: compounds killing PPC-1 cancer cells with TRAIL present (potentiator screen, no TRAIL-free arm) | PPC-1 cells + TRAIL, ATPLite viability luminescence | cell killing (% activity), % at 4 µM or 5 µM | 220,000 tested, 0.41% active;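 active = cell killing above 50% in the first pass at 4 µM, then a duplicate retest at 5 µM averaging 50% or more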;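 also: plate controls were cells with TRAIL plus DMSO for no effect and medium-only wells lacking cells for full effect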
FLuc inh counter: counter-screen for luciferase assay inhibitors: firefly luciferase inhibition; P08659; 200,000 tested, 1.5% active; AID 1006; inhibition, % at 10 µM; ATPLite firefly luciferase biochemical luminescence, 10 min;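 active = inhibition above about 50% when tested at 10 µM, limit read from the data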
Target sequence (P08659 whole entry, looked up): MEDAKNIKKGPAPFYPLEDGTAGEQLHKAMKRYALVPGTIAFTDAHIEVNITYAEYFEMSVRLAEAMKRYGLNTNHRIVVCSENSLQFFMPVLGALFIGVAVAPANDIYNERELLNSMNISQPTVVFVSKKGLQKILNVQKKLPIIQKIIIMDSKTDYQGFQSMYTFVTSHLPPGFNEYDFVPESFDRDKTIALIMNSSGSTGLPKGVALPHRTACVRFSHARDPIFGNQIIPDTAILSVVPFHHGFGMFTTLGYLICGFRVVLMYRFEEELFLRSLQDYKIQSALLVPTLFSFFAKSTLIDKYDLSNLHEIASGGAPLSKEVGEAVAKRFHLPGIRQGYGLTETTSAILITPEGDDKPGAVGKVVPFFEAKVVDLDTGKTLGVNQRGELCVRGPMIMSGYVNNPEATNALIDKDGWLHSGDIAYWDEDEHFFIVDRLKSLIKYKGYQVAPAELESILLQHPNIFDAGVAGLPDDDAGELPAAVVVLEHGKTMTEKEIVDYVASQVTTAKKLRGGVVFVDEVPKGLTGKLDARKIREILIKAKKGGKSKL
FLuc stim CS: affects firefly luciferase, flagging false hits in luciferase stimulation screens; ATPlite luciferase biochemical, luminescence, 10 min; 0 = ATP-free wells, 1 = DMSO control; activation factor at 10 µM; 200,000 tested, under 10 active;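 active = luciferase activation factor, scaled between plate controls, of at least 2 with compound at 10 µM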
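System: luciferase plus luciferin reagent, cell-free; medium: PBS as buffer for the ATP substrate; dosing: test compounds dosed from 2 mM stocks in 100% DMSO; timing: 10 min post-reagent at room temperature; measured by: luminescence measurement of luciferase light output; evaluation: luciferase activation, seen as luminescence increase over controls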
Numbers without * were called inactive; / = no result shown.

SMILES	TRAIL sens C8	PPC-1+TRAIL kill	FLuc inh counter	FLuc stim CS
CCOC(=O)c1c(C)nc2c3ccccc3ccn12	50*	25	54*	0.5
Cc1cc2ccccc2c(=O)n1CC(=O)NCCC1=CCCCC1	-1	21	60*	0.4
Cn1cc(Cl)c(C(=O)N/N=C/c2ccc3c4c(cccc24)CC3)n1	67*	/	/	/
COc1ccc(N2CCN(Cc3nc(-c4ccccc4)no3)CC2)cc1	4	/	-4	1
Cc1ccc(NC(=O)c2ccc3c(c2)C(=O)N(CC2CCCO2)C3=O)cc1C (centres undefined)	9	32	11	0.9
CCOc1c2ccoc2nc2c(OC)c(OC)ccc12	14	4	37	0.6
CC(C)(C)OC(=O)NCCCC[C@H](NC(=O)c1[nH]cnc1C(=O)N[C@@H](Cc1ccccc1)C(=O)OC(C)(C)C)C(=O)OC(C)(C)C	58*	18	/	/
COc1ccc(CCCNC(=O)C2Cc3c(-c4ccc(NC(C)=O)cc4)ccnc3O2)cc1 (centres undefined)	20	/	/	/
Cc1ccc(-c2nc3[nH]c(=O)cc(NC(=O)c4cccs4)n3n2)cc1	20	5	/	/
COc1ccc2c(c1)CC/C2=N\OC(=O)c1ccccc1OC	2	22	72*	0.3
COc1cc(/C=C/c2nc3ccccc3c(=O)[nH]2)cc(Cl)c1O	-1	/	/	/
Cc1ccc(C(=O)Nc2ccc3ccccc3c2)cc1	83*	/	/	/
Cn1cc([N+](=O)[O-])c(C(=O)Nc2nc(-c3ccc(Cl)cc3)cs2)n1	94*	48	-4	1
COc1ccccc1-c1nnc(Nc2nc3c(OC)cccc3s2)o1	30	7	12	0.9
S=c1[nH]nc(-c2ccc3ccccc3n2)n1-c1cc(Cl)cc(Cl)c1	-12	17	70*	0.3
CC(C)(C)OC(=O)NCc1ccc(NC(=O)c2nc[nH]c2C(=O)NCCCCNC(=O)c2[nH]cnc2C(=O)Nc2ccc(CNC(=O)OC(C)(C)C)cc2)cc1	84*	/	/	/
COc1cc2c(cc1O)C(CSC)Cc1cc3c(cc1N(C)CC2)OCO3 (centres undefined)	2	/	/	/
CC(=O)N1c2ccc(S(=O)(=O)N3CCCC3)cc2CC1C(=O)NC(C)C (centres undefined)	-3	/	/	/
COc1ccc(OC)c(-c2cc(C(=O)N/N=C(\C)c3cccnc3)c3ccccc3n2)c1	-4	/	/	/
CC(C)CC(NC(=O)c1ccc(Cl)cc1)C(=O)OCC(=O)c1ccc2c(c1)NC(=O)CO2 (centres undefined)	73*	-6	-4	1
Cc1nc2cc(NC(=O)c3ccc(Br)s3)ccc2s1	63*	/	/	/
O=C(Nc1nnc(SCC(=O)N2CCCc3ccccc32)s1)c1ccc2ccccc2c1	83*	64*	92*	0.1
O=C(Cc1ccccc1)Nc1nc(=O)c2ccccc2s1	1	15	-2	1
O=C(COc1ccc(Cl)cc1)c1ccc(O)cc1O	7	18	/	/
COc1ccc(NS(=O)(=O)c2cccc(C(=O)N/N=C/c3c(F)c(F)c(F)c(F)c3F)c2)cc1	66*	/	/	/
SMILES	TRAIL sens C8	PPC-1+TRAIL kill	FLuc inh counter	FLuc stim CS
COCCn1c(C)cc(C(=O)Cn2nc(C(=O)O)c3ccccc3c2=O)c1C	64*	17	91*	0.1
O=C(NCCCN1CCCC1)c1ccc(CS(=O)(=O)c2ccc(Cl)cc2)o1	17	/	/	/
CSCCC(NC(=O)c1ccco1)C(=O)NCc1ccc2c(c1)OCO2 (centres undefined)	1	/	/	/
Cc1nc(-c2ccccc2)sc1-c1ccnn1C	29	7	57*	0.4
CCN(CC)C(=O)[C@H]1CC(CC(=O)NCCCOC)C(=O)N2CCc3c([nH]c4ccccc34)[C@]12C (some centres undefined)	-2	/	/	/
CC(OC(=O)c1ccc(S(C)(=O)=O)c([N+](=O)[O-])c1)C(=O)NC1C2CC3CC(C2)CC1C3 (centres undefined)	73*	/	/	/
Cc1cccc(NC(=O)CSc2nnc(CNC(=O)c3cccs3)o2)c1C	-14	13	-7	1.1
CC(C)(C)c1ccc(C(=O)NNC(=O)CNC(=O)c2cccs2)cc1	12	/	/	/
COC(=O)C1=C(C)N(Cc2ccccc2)C(=NCc2cccc(C(F)(F)F)c2)N[C@H]1c1cccc(F)c1	48	/	/	/
COc1ccc(N=C(C)C2=C(O)c3ccccc3C2=O)cc1	70*	63*	81*	0.2
CC/C(=N\NC(=O)C1CCCC1)c1ccc(Br)cc1	14	/	/	/
CCCc1n(CC)c2ccccc2[n+]1CC(O)COC1CCCCC1 (centres undefined)	7	/	-11	1.1
C/C(=N\NC(=O)c1ccn(C)n1)c1cccc(NC(=O)c2ccc(C)s2)c1	58*	46	73*	0.3
COc1cc(/C=C/C(=O)OCC(=O)NCc2ccco2)ccc1O	30	/	/	/
O=[N+]([O-])c1cccnc1N/N=C/c1ccccc1O	51*	20	0	1
O=C(CSc1nc2ccccc2s1)Nc1cc(S(=O)(=O)N2CCOCC2)ccc1O	-7	6	9	0.9
